Reference: ChEMBL document CHEMBL1128190, “Inhibition of E-selectin-, ICAM-1-, and VCAM-1-mediated cell adhesion by benzo[b]thiophene-, benzofuran-, indole-, and naphthalene-2-carboxamides: identification of PD 144795 as an antiinflammatory agent” (J Med Chem, 1995)

Experiments:
[1] = Cell adhesion measured using the inhibitory concentration against Human umbilical vein endothelial cell (HUVEC) activation, with Na51CrO4 as radioligand at 100 uM; format: functional
In short: (§1)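 Confluent second-passage HUVEC monolayers were stimulated with TNF-α (200 U/mL) for 4 h with or without compound at 100 μM, then washed. Fresh human neutrophils labelled with Na⁵¹CrO₄ (5 × 10⁵) were added for 30 min at 37 °C. Non-adherent cells were aspirated and adherent cells lysed in NH₄OH; lysates were γ-counted. Results are % inhibition of TNF-stimulated adherence, triplicate. IC50 came from linear regression at 33.3–1.0 μM.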

[2] = Inhibitory activity against intercellular adhesion molecule (ICAM)-1 mediated cell adhesion in Human umbilical endothelial cell culture, by using HUVEC surface expression assay.; format: functional, cell-based
In short: (§2)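 HUVECs were pretreated with compound for 30 min, then stimulated with TNF-α (140 U/mL final) for 4 h at 37 °C. After formalin fixation, surface ICAM-1 was measured by cell ELISA (mouse anti-ICAM-1 0.5 μg/mL, peroxidase anti-mouse IgG), with absorbance at 414 nm. Unstimulated background was subtracted and results given as % inhibition versus vehicle. IC50 came from linear regression; average of two triplicate assays.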

[3] = Inhibitory activity against E-Selectin mediated cell adhesion in Human umbilical endothelial cell culture, by using HUVEC surface expression assay.; format: functional, cell-based
In short: (§3)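 Confluent HUVECs were given compound 30 min before TNF-α (140 U/mL final), then incubated 4 h at 37 °C. Cells were formalin-fixed and surface E-selectin detected by cell ELISA (mouse anti-E-selectin 0.5 μg/mL, peroxidase anti-mouse IgG), with absorbance at 414 nm. Unstimulated background was subtracted and results given as % inhibition versus vehicle. IC50 came from linear regression; average of two assays, each in triplicate.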

Rattus norvegicus [4] = test: Inhibitory activity against Mycobacterium-induced foot-pad edema(MFE) at 50 mg/kg; format: functional
[5] = The compound was tested for cell adhesion by measuring the inhibitory concentration against Human umbilical vein endothelial cell (HUVEC) activation, using Na51CrO4 as radioligand.; format: functional, cell-based
[6] = The compound was tested for inhibitory activity against intercellular adhesion molecule (ICAM)-1 mediated cell adhesion in Human umbilical endothelial cell culture, by using HUVEC surface expression assay.; format: functional, cell-based
In short: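 HUVECs were pretreated with compound for 30 min, then stimulated with TNF-α (140 U/mL final) for 4 h at 37 °C. Unstimulated background was subtracted and results given as % inhibition versus vehicle. IC50 came from linear regression; average of two triplicate assays.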

[7] = The compound was tested for inhibitory activity against E-Selectin mediated cell adhesion in Human umbilical endothelial cell culture, by using HUVEC surface expression assay.; format: functional, cell-based
In short: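 Confluent HUVECs were given compound 30 min before TNF-α (140 U/mL final), then incubated 4 h at 37 °C. Unstimulated background was subtracted and results given as % inhibition versus vehicle. IC50 came from linear regression; average of two assays, each in triplicate.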

[8] = The compound was tested for inhibitory activity against intercellular adhesion molecule (ICAM)-1 mediated cell adhesion in Human aortic endothelial cell culture, by using HAEC surface expression assay at 50 micro M
[9] = The compound was tested for inhibitory activity against vascular cell adhesion molecule (VCAM)-1 mediated cell adhesion in Human aortic endothelial cell culture, by using HAEC surface expression assay at 50 micro M
[10] = The compound was tested for cell adhesion by measuring the inhibitory concentration against Human umbilical vein endothelial cell (HUVEC) activation, using calcein-AM as radioligand at 33 uM; format: functional
[11] = The compound was tested for inhibitory activity against vascular cell adhesion molecule (VCAM)-1 mediated cell adhesion in Human aortic endothelial cell culture, by using HAEC surface expression assay at 50 uM; format: functional
In short: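 Human aortic endothelial cells at confluence were incubated with TNF-α (250 U/mL) and compound (0.005% DMSO final) for 18 h, then formalin-fixed. Cells were probed with anti-VCAM-1 mAb (2 h, 37 °C), then biotin anti-mouse IgG+IgM F(ab)₂ (1 h), then [¹²⁵I]streptavidin (15 min, 4 °C). NaOH digests were counted.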

[12] = The compound was tested for inhibitory activity against intercellular adhesion molecule (ICAM)-1 mediated cell adhesion in Human aortic endothelial cell culture, by using HAEC surface expression assay at 50 uM; format: functional
In short: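 Confluent human aortic endothelial cells were incubated with TNF-α (250 U/mL) and compound (0.005% DMSO final) for 18 h. Cells were formalin-fixed and probed with anti-ICAM-1 mAb (2 h, 37 °C), then peroxidase anti-mouse IgG (1 h) and colour reagent (15 min). Read-out was OD414.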

[13] = Inhibitory activity against Human umbilical vein endothelial cell (HUVEC) activation, using Na51CrO4 as radioligand at 100 uM.; format: functional; in short: as §1
[14] = The compound was tested for cell adhesion by measuring the inhibitory concentration against Human umbilical vein endothelial cell (HUVEC) activation, using Na51CrO4 as radioligand at 100 micro M; format: functional; in short: as §1
[15] = The compound was tested for cell adhesion by measuring the inhibitory concentration against Human umbilical vein endothelial cell (HUVEC) activation, using Na51CrO4 as radioligand at 50 uM; format: functional
[16] = The compound was tested for cell adhesion by measuring the inhibitory concentration against Human umbilical vein endothelial cell (HUVEC) activation, using calcein-AM as radioligand at 100 uM; format: functional
Rattus norvegicus [17] = test: Inhibitory activity against Mycobacterium-induced foot-pad edema(MFE)at 50 mg/kg; format: functional
[18] = Inhibitory activity against intercellular adhesion molecule (ICAM)-1 mediated cell adhesion in Human umbilical endothelial cell culture, by using HUVEC surface expression assay at 50 uM; format: functional; in short: as §2
[19] = Inhibitory activity against E-Selectin mediated cell adhesion in Human umbilical endothelial cell culture, by using HUVEC surface expression assay at 50 uM; format: functional; in short: as §3
[20] = cell adhesion assay; measuring the inhibitory concentration against Human umbilical vein endothelial cell (HUVEC) activation, using Na51CrO4 as radioligand at 100 uM; format: functional; conditions: in the assay text read “calcein-AM” for “Na51CrO4”
[21] = The compound was tested for cell adhesion by measuring the inhibitory concentration against Human umbilical vein endothelial cell (HUVEC) activation, using calcein-AM as radioligand; format: functional, cell-based
[22] = The compound was tested for cell adhesion by measuring the inhibitory concentration against Human umbilical vein endothelial cell (HUVEC) activation, using calcein-AM radioligand at 100 uM; format: functional
[23] = The compound was tested for cell adhesion by measuring the inhibitory concentration against Human umbilical vein endothelial cell (HUVEC) activation, using Na51CrO4 as radioligand at 100 uM; format: functional; in short: as §1

COc1ccc2sc(C(N)=O)c(OCc3ccccc3)c2c1
inhibition at 100 µM [1]: 57%

COc1ccc2c(c1)c(OC(C)C)c(C(N)=O)[s+]2[O-] (stereo not drawn) [listing 1 of 2 here]
IC50 [2]: 5.7 µM | IC50 [3]: 9.6 µM | inhibition in vivo at 50 mg/kg (Rattus norvegicus [4]): 83% | IC50 [5]: 4 µM

CC(C)Sc1c(C(N)=O)sc2ccccc12
inhibition at 100 µM [1]: 34%

CNC(=O)c1sc2ccc(OC)cc2c1OC(C)C
IC50 [6]: 6.6 µM | IC50 [7]: 1.4 µM | Inhibition [8]: 85% | Inhibition [9]: 83% | IC50 [5]: 15 µM

CC(C)Sc1c(C(N)=O)sc2ccc(OCc3ccccc3)cc12
inhibition at 33 µM [10]: 24%

CC(C)Oc1c(C(N)=O)sc2ccc(Cl)cc12
inhibition at 100 µM [1]: 72%

COc1ccc2ccc(C(N)=O)c(OC(C)C)c2c1
IC50 [6]: 5.2 µM | IC50 [7]: 8.6 µM | inhibition at 50 µM [11]: 81% | inhibition at 50 µM [12]: 86% | IC50 [5]: 11 µM

COc1ccc2c(c1)c(Oc1ccccc1)c(C(N)=O)[s+]2[O-] (stereo not drawn)
inhibition at 100 µM [13]: 15%

CC(C)Oc1c(C(N)=O)ccc2ccccc12
inhibition at 100 µM [1]: < 4%

CC(C)Oc1c(C(N)=O)oc2ccccc12
inhibition at 100 µM [1]: 20%

CCNC(=O)c1sc2ccc(OC)cc2c1OC(C)C
Inhibition [14]: 64%

CCNC(=O)c1ccc2ccc(OC)cc2c1OC(C)C
inhibition at 100 µM [1]: 73%

CC(C)Oc1c(C(N)=O)[s+]([O-])c2ccc(O)cc12 (stereo not drawn)
IC50 [2]: 2.7 µM | IC50 [3]: 5 µM

CC(C)OC1=C(C(N)=O)S(=O)(=O)c2ccc(O)cc21
inhibition at 50 µM [15]: < 4%

COc1ccc2sc(C(=O)Nc3cccc(C(=O)O)c3)c(OC(C)C)c2c1
inhibition at 100 µM [1]: 28%

COc1ccc2sc(C(N)=O)c(SCCCCC(=O)O)c2c1
inhibition at 100 µM [16]: 37%

COc1ccc2sc(C(N)=O)c(OC)c2c1
inhibition at 100 µM [1]: 60%

COc1ccc2sc(C(N)=O)c(SC)c2c1
inhibition at 100 µM [1]: 81%

COc1ccc2c(c1)c(OC(C)C)c(C(N)=O)[s+]2[O-] (stereo not drawn) [listing 2 of 2 here]
inhibition in vivo at 50 mg/kg (Rattus norvegicus [17]): 5% | inhibition at 50 µM [15]: 20% | inhibition at 50 µM [18]: 24% | inhibition at 50 µM [19]: 25%

COc1ccc2ccc(C(=O)Nc3ccccc3)c(OC(C)C)c2c1
inhibition at 100 µM [1]: < 4%

CC(C)Oc1c(C(N)=O)[s+]([O-])c2ccccc12 (stereo not drawn)
inhibition at 100 µM [20]: < 4%

COc1ccc2c(c1)c(OC(C)C)c(C(N)=O)n2C
IC50 [6]: 3.7 µM | IC50 [7]: 9.2 µM | inhibition at 50 µM [11]: 84% | inhibition at 50 µM [12]: 92% | IC50 [5]: 10 µM

CC(C)Sc1c(C(N)=O)sc2ccc(O)cc12
IC50 [21]: 3.6 µM

CCNC(=O)c1oc2ccc(OC)cc2c1OC(C)C
inhibition at 100 µM [16]: < 4%

COc1ccc2sc(C(N)=O)c(SCC(=O)O)c2c1
inhibition at 33 µM [10]: 7%

COc1ccc2sc(C(=O)Nc3ccc(C(=O)O)cc3)c(OC(C)C)c2c1
IC50 [5]: 50 µM

COc1ccc2sc(C(=O)NCc3ccccc3)c(OC(C)C)c2c1
inhibition at 100 µM [22]: 35%

CNC(=O)c1c(OC(C)C)c2cc(OC)ccc2[s+]1[O-] (stereo not drawn)
inhibition at 100 µM [23]: 43%

COc1ccc2sc(C(N)=O)c(Sc3ccccc3)c2c1
inhibition at 100 µM [1]: 48%
